The values below come from ChEMBL document CHEMBL2016444, “Discovery of novel 2-piperidinol-3-(arylsulfonyl)quinoxalines as phosphoinositide 3-kinase α (PI3Kα) inhibitors” (Bioorg Med Chem, 2012).

pIC50: −log10 of the molar value. Active and inactive are the calls of the source. The calls are words filed in the database; no cut-off is given here.

The subject of one experiment is A549. Briefly: Cytotoxicity against human A549 cells after 72 hrs by MTT assay. It counts as functional, cell-based. The conditions noted are these: A549, 72 h. The procedure, abridged:
(§1)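 Cells grown in RPMI-1640 with heat-inactivated 10% FBS, penicillin 100 units/mL, streptomycin, 37 °C, 20% O₂, 5% CO₂. Compounds from 10.0 mg/mL DMSO stocks, diluted. Cells plated 24 h, then exposed to a range of concentrations for 72 h; viable cells read by MTT kit per manufacturer's instructions.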

In a further experiment the test system is PC-3. Briefly: Cytotoxicity against human PC3 cells after 72 hrs by MTT assay. It counts as functional, cell-based. The conditions noted are these: PC-3, 72 h. The procedure, abridged:
as §1
In general terms: Tetrazolium dyes change colour on reduction, which living cells bring about.

A further experiment has as its system HCT-116. Briefly: Cytotoxicity against human HCT116 cells after 72 hrs by MTT assay. It is filed as functional, cell-based. The conditions noted are these: HCT-116, 72 h. A digest of the protocol: as §1
A further experiment has as its system KB. Nature of the experiment: Cytotoxicity against human KB cells after 72 hrs by MTT assay. It counts as functional, cell-based. A digest of the protocol: as §1
The test system of another experiment is HL-60. Nature of the experiment: Cytotoxicity against human HL60 cells after 72 hrs by MTT assay. It counts as functional, cell-based. The conditions noted are these: HL-60, 72 h. A digest of the protocol:
as §1

For experiment [1], the target named is T1, Phosphatidylinositol 4,5-bisphosphate 3-kinase catalytic subunit alpha isoform (Homo sapiens, UniProt P42336). Briefly: Inhibition of PI3Kalpha using diC8-PI(4,5)P2 as substrate after 3 hrs by competitive fluorescence polarization assay. The procedure, abridged: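 Competitive fluorescence polarization. Buffer includes MgCl₂ and 10 mM DTT, with diC₈-PI(4,5)P₂ as substrate. Incubated 3 h at room temperature, then quenched with chelators. Phosphoinositide binding protein and a fluorophore-labeled phosphoinositide tracer were added, and samples equilibrated 1 h in the dark before reading.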
A general note: In fluorescence polarisation assays a small probe gives low polarisation when free and higher when bound to something large.

Experiment [2] deals with T1, Phosphatidylinositol 4,5-bisphosphate 3-kinase catalytic subunit alpha isoform. Briefly: Inhibition of PI3Kalpha-mediated AKT Ser473 phosphorylation in human PC3 cells at 10 uM after 3 hrs by Western blot analysis. It counts as cell-based. The conditions noted are these: PC-3. The procedure, abridged: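 PC3 cells exposed to compound for 3 h. Lysates run on SDS–PAGE and probed for pAkt Ser473 by Western blot, with actin as internal control.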

For experiment [3] the target is unchanged. Nature of the experiment: Ratio of IC50 for WR1 to compound IC50 for PI3Kalpha using diC8-PI(4,5)P2 as substrate after 3 hrs by competitive fluorescence polarization assay.

T1 sequence (P42336 whole entry, canonical isoform): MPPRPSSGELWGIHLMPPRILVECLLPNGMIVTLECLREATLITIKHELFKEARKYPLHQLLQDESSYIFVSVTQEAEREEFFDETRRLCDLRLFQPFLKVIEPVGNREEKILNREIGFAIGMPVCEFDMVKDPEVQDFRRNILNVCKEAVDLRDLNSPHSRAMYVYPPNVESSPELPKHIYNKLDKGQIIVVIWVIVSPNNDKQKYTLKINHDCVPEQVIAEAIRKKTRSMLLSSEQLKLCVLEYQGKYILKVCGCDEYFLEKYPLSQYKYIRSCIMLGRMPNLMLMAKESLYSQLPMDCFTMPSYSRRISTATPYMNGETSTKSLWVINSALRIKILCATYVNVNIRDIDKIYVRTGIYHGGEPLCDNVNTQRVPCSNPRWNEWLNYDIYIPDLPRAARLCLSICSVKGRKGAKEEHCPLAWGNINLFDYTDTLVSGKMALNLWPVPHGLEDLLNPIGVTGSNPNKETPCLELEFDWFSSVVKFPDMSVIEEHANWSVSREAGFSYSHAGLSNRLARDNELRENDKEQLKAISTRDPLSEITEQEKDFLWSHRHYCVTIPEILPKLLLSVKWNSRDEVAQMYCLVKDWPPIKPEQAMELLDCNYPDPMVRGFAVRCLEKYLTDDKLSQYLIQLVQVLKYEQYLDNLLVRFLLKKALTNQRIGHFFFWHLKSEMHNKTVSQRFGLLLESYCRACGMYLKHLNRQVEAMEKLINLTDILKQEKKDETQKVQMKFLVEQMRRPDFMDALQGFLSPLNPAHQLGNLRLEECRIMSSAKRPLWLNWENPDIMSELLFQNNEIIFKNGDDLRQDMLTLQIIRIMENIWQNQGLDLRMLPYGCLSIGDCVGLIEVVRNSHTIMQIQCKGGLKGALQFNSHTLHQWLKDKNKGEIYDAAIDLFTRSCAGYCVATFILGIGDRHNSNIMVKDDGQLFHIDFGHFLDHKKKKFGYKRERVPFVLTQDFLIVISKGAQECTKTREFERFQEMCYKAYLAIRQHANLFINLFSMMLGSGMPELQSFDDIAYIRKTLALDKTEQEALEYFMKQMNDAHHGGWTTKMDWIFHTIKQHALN

For the molecule `COc1ccc(S(=O)(=O)c2nc3ccccc3nc2N2CCCC2)cc1`, the pIC50 (as a rule, −log10 of the IC50, conventionally taken in molar units) in the experiment with A549 is under 4.30; in the experiment on PC-3 it was under 4.30; with HCT-116, under 4.30; with KB it was under 4.30; with HL-60 it was 4.80.

For the molecule `O=S(=O)(c1ccc(F)cc1)c1nc2ccccc2nc1N1CCCC1`, the pIC50 in the experiment on A549 was 4.51; with PC-3, 4.91; in the experiment with HCT-116, 4.69; in the experiment with KB, 4.52; in the experiment on HL-60, 4.89.

With `Cc1ccc(S(=O)(=O)c2nc3ccccc3nc2N2CCc3ccccc3C2)cc1`, the negative logarithm of the IC50 (pIC50) in the experiment with A549 is under 4.30; with PC-3 it was 4.65; in the experiment on HCT-116 it was 4.41; with KB, 4.49; with HL-60, 5.44.

As for `O=S(=O)(c1ccccc1)c1nc2ccccc2nc1N1CCc2ccccc2C1`, the negative logarithm of the IC50 (pIC50) with A549 was 4.70; in the experiment with PC-3, 5.30; in experiment [1], under 4.30; in the experiment with HCT-116 it was 4.73; with KB it was 4.58; with HL-60, 6.06.

With `O=S(=O)(c1ccc(F)cc1)c1nc2ccccc2nc1N1CCc2ccccc2C1`, the negative logarithm of the IC50 (pIC50) was 4.64 in the experiment with A549; 5.03 in the experiment on PC-3; 4.78 in the experiment with HCT-116; 4.45 in the experiment with KB; 5.39 in the experiment on HL-60.

As to `COc1ccc(S(=O)(=O)c2nc3ccccc3nc2N2CCC(O)CC2)cc1`, the pIC50 was 5.29 with A549; 5.01 in the experiment with PC-3; 5.33 in the experiment on HCT-116; 5.09 in the experiment with KB; 5.49 in the experiment on HL-60.

Regarding `Cc1ccc(S(=O)(=O)c2nc3ccccc3nc2N2CCCC2)cc1`, the negative-log IC50 (pIC50) was under 4.30 in the experiment with A549; under 4.30 in the experiment on PC-3; under 4.30 in the experiment with HCT-116; under 4.30 in the experiment with KB; 5.01 in the experiment on HL-60.

Regarding `O=S(=O)(c1ccccc1)c1nc2ccccc2nc1N1CCCC1`, the negative logarithm of the IC50 (pIC50) with A549 was 4.46; in the experiment on PC-3 it was 4.68; in experiment [1], 4.66; with HCT-116, 4.62; with KB, 4.45; in the experiment with HL-60, 5.46.

Consider `Cc1ccc(S(=O)(=O)c2nc3ccccc3nc2N2CCCC(O)C2)cc1` (stereo unspecified), for which the negative logarithm of the IC50 (pIC50) in the experiment with A549 was 5.87; in the experiment with PC-3 it was 5.27; with HCT-116 it was 5.49; in the experiment on KB, 5.22; with HL-60 it was 5.22.

For `O=S(=O)(c1ccccc1)c1nc2ccccc2nc1N1CCCC(O)C1` (stereo unspecified), the pIC50 in the experiment with A549 was 6.51; in the experiment with PC-3, 5.68; in the experiment with HCT-116 it was 5.86; in the experiment with KB, 5.44; in the experiment with HL-60, 5.52.

With `O=S(=O)(c1ccc(F)cc1)c1nc2ccccc2nc1N1CCCC(O)C1` (stereo unspecified), the pIC50 was 5.09 in the experiment with A549; 5.67 with PC-3; 5.26 with HCT-116; 4.74 in the experiment on KB; 5.58 with HL-60.

Take `O=S(=O)(c1ccc(Br)cc1)c1nc2ccccc2nc1N1CCC(O)CC1`: the pIC50 in the experiment on A549 is 6.02; in the experiment with PC-3, 5.69; in experiment [1], 7.60; with HCT-116, 5.78; in the experiment with KB, 5.63; with HL-60, 6.47. The inhibition result in experiment [2] was “Active”.

As for `COc1ccc(S(=O)(=O)c2nc3ccccc3nc2N2CCCC(O)C2)cc1` (stereo unspecified), the pIC50 with A549 is 5.66; in the experiment on PC-3, 5.47; with HCT-116, 5.45; in the experiment with KB, 5.67; in the experiment on HL-60, 5.52.

`COc1ccc(S(=O)(=O)c2nc3ccccc3nc2N2CCc3ccccc3C2)cc1`: the negative logarithm of the IC50 (pIC50) with A549 is under 4.30; with PC-3 it was under 4.30; in the experiment with HCT-116 it was 4.66; in the experiment on KB, under 4.30; with HL-60, 5.43.

Take `O=S(=O)(c1ccccc1)c1nc2ccccc2nc1N1CCOCC1`: the pIC50 in the experiment with A549 is 4.90; with PC-3, 4.72; in experiment [1] it was 6.36; in the experiment with HCT-116, 5.27; with HL-60, 5.35.

In the case of `O=S(=O)(c1ccc(Br)cc1)c1nc2ccccc2nc1N1CCc2ccccc2C1`, the negative logarithm of the IC50 (pIC50) in the experiment with A549 was under 4.30; in the experiment on PC-3 it was under 4.30; with HCT-116, under 4.30; with KB, under 4.30; in the experiment on HL-60 it was 5.58.

`O=S(=O)(c1ccccc1)c1nc2ccccc2nc1N1CCC(O)CC1`: the pIC50 with A549 is 5.69; in the experiment on PC-3, 5.30; in experiment [1] it was 7.10; in the experiment on HCT-116, 5.73; in the experiment with KB it was 5.27; in the experiment with HL-60, 5.54. The Ratio IC50 in experiment [3] was 6.

As to `Cc1ccc(S(=O)(=O)c2nc3ccccc3nc2N2CCC(O)CC2)cc1`, the pIC50 was 5.40 in the experiment with A549; 5.02 with PC-3; 5.26 with HCT-116; 5.21 with KB; 5.39 in the experiment with HL-60.

On to `O=S(=O)(c1ccc(Br)cc1)c1nc2ccccc2nc1N1CCCC(O)C1` (stereo unspecified), for which the negative logarithm of the IC50 (pIC50) with A549 was 5.68; in the experiment with PC-3, 5.43; with HCT-116, 5.68; with KB it was 5.43; in the experiment on HL-60, 5.46.

As to `O=S(=O)(c1ccc(F)cc1)c1nc2ccccc2nc1N1CCC(O)CC1`, the negative logarithm of the IC50 (pIC50) was 4.69 with A549; 5.70 in the experiment on PC-3; 5.87 with HCT-116; 5.02 in the experiment with KB; 5.84 in the experiment with HL-60.

For the molecule `O=S(=O)(c1ccc(Br)cc1)c1nc2ccccc2nc1N1CCCC1`, the negative logarithm of the IC50 (pIC50) with A549 was under 4.30; with PC-3, under 4.30; in the experiment on HCT-116 it was 4.42; in the experiment on KB, under 4.30; in the experiment on HL-60, 5.22.
